NALP1 inh: blocks the NALP1 inflammasome reconstituted in yeast. S. cerevisiae NALP1/ASC/caspase-1 growth, X-gal OD620, 72 h. inhibition, % at 10 µM. actives 0.61% (n = 280,000); in the data active = inhibition mostly above about 24%, no sharp cut-off; inactive = mostly below about 32%
IMP-1 inh: inhibitors of Pseudomonas aeruginosa IMP-1 metallo-beta-lactamase. inhibition, % at 5.6 µM. actives 0.45% (n = 290,000). purified IMP-1, nitrocefin hydrolysis, epi-absorbance fluorescence. AID 1556;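 active = inhibition above the mean plus 3 SD of all compounds in the same screening run, cut at about 4.5% in these data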;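 note: 0% = IMP-1 with DMSO and 100% = DMSO wells lacking enzyme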
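System: Purified recombinant IMP-1 metallo-beta-lactamase enzyme | Measured by: Fluorescence quenching readout, ex 480/em 530 nm | Replication: Singlicate | Incubation: 15 min preincubation plus 25 min reaction at 25 °C | Evaluation: Percent inhibition from optical density relative to buffer-blank wells | Benchmarks: DMSO with and without IMP-1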
NALP3 yeast inh: inhibitors of NALP3 inflammasome in yeast; actives 0.39% (n = 330,000); Yeast reconstituted NLRP3/ASC/caspase-1, beta-gal luminescence, 24 h; AID 2825; inhibition, % at 10 µM;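 active = inhibition of 50% or more; inactive = inhibition below 50%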;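 note: plate controls were induced DMSO wells for no effect and uninduced yeast grown without galactose for full effect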
PolyA inh: blocks polyadenylation in yeast reporter cells; S. cerevisiae SKY197-pL101 polyadenylation reporter, beta-gal luminescence; efflux-impaired pdr1/pdr3 knockout yeast; score 100 = 6 SD above DMSO; activity score, % at 12 µM; actives 0.02% (n = 300,000); AID 1875;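 active = lowest replicate activity score at least 50, where 100 means six control SD above control mean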;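 note: yeast exposed to compound for 9 h at 30 °C; higher score means more reporter readthrough which indicates perturbed polyadenylation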
SUMO Mot1 rescue: blocks SUMOylation pathway, rescuing yeast Mot1-301 growth; S. cerevisiae Mot1-301 growth rescue, ATP luminescence, 38.5C; percent above DMSO median, 100 means doubled; growth rescue, % at 18.8 µM; actives 1% (n = 320,000);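 active = every valid replicate shows activation above 250% relative to neutral control wells; inactive = the rest, any valid replicate at or below 250%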;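 note: OY570 slx delta 5 strain wells were the positive control but not used for scaling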
VIM-2 inh: inhibitors of Pseudomonas aeruginosa VIM-2 metallo-beta-lactamase | inhibition, % at 5.6 µM | AID 1527 | actives 0.89% (n = 290,000) | purified VIM-2, nitrocefin hydrolysis, epi-absorbance fluorescence;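 active = inhibition above the mean of all tested compounds plus 3 SD, cutoff set per screening run, cut at about 7.5% in these data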;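 note: red hydrolysis product quenches plate fluorescence so inhibitors raise well fluorescence; 0% = enzyme with DMSO and 100% = DMSO without enzyme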
Mot1 SUMO dose: yeast SUMO pathway inhibition in dose response; growth activity, percent, % at 42 µM; shares compounds with SUMO Mot1 rescue; AID 493004; 2,300 tested, under 10 active; S. cerevisiae Mot1-301 galactose growth, ATP luminescence, 24 h; -100 = growth of slx-deleted rescue strain;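 active = Signal drops as the depositor expects, and the fitted half-maximal dose is no more than ten times the top valid tested dose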;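 note: more negative values mean stronger growth rescue toward the control strain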
Starred values were filed as active, the others as inactive; . = no result shown; + = active, no number; [ ] = dose if it differs, or a comment. An excerpt weighted towards active compounds, which were near 2.9% of everything screened.

SMILES	NALP1 inh	IMP-1 inh	NALP3 yeast inh	PolyA inh	SUMO Mot1 rescue	VIM-2 inh	Mot1 SUMO dose
CC[C@@]12C(=O)N(c3cccc(C)c3)C(=O)N1[C@H](c1ccc(OC)cc1)[C@@H]1C(=O)N(C(C)(C)C)C(=O)[C@@H]12	31	-2	20	25	-26	-1	.
Cc1cc(C)cc(Oc2nc(C(F)(F)F)nc3ccccc23)c1	24	-5	-1	24	10	-3	.
Clc1ccccc1C(c1ccccc1)(c1ccccc1)n1ccnc1	-13	-1	4	24	662*	-1	-2
CC(=O)Oc1ccc2c3c(c(=O)oc2c1)CCCC3	18	-5	25	-4	1	4	.
O=C1CN(C(=O)COc2ccccc2)c2ccccc2N1	11	-1	17	-14	139	-1	.
Clc1ccc(N=c2ssnc2Cl)nc1	-19	-2	34	-99	655*	-5	0
Cc1cc(C)cc(OCC(=O)Nc2ccc(N3CCN(C(=O)c4ccco4)CC3)cc2)c1	27	-1	15	12	793*	-3	-1
O=C(c1ccc(CS(=O)(=O)c2ccccc2)o1)N1CCOCC1	-1	-4	18	-5	372*	-2	2
Cc1sc(NC(=O)c2ccc(Br)s2)c(C(N)=O)c1C	9	-4	49	-25	408*	1	-2
COc1ccc(/C=N/NC(=O)CCC(=O)Nc2ccccc2)cc1OC	4	-3	-2	-6	795*	-5	1
CCC(C(=O)Nc1cccnc1)c1ccccc1 (stereo unspecified)	18	0	21	15	422*	1	1
c1ccc2cc(Cn3ccnc3)ccc2c1	.	-2	19	10	413*	0	-1
CCOC(=O)Cc1csc(SCC(=O)NC2CCS(=O)(=O)C2)n1 (stereo unspecified)	.	.	4	.	-6	.	.
NNC(=O)c1oc2nc(-c3ccccc3)cc(-c3ccccc3)c2c1N	11	0	11	14	477*	-5	0
COc1ccc(CNC(=O)CN(Cc2ccccc2F)C(=O)c2csnn2)cc1	5	-1	7	-3	265	1	.
Cc1cccc(N2CCN(CCCNC(=O)c3ccc(NC(=O)C4=CSCCO4)cc3)CC2C)c1 (stereo unspecified)	23	-1	6	1	445*	0	0
COc1cc(C(=O)Oc2cc(C)[nH]c(=O)c2[N+](=O)[O-])cc(OC)c1OC	19	-1	16	22	-2	-3	.
COc1ccc(C(=O)N(CCc2ccccc2)Cc2ccccc2)c(OC)n1	22	-2	4	-1	658*	-2	0
COC(=O)CCC(=O)OC1(C)C(=O)C2=CN(CCc3c[nH]c4ccccc34)C(c3ccc(OC)cc3)=CC2=C(Br)C1=O (stereo unspecified)	.	.	14	-20	419*	.	0
C=CC(=O)NC1CC2CCC1(C)C2(C)C (stereo unspecified)	2	-3	6	10	459*	-1	1
Cc1[nH]c(C)c(S(=O)(=O)NCc2ccc(F)cc2)c1C(=O)N1CCCCC1	-6	0	3	-10	16	-5	.
c1ccc(-c2noc(-c3ccco3)n2)nc1	2	0	2	6	-4	-5	.
COCc1cccc(C(=O)NC(c2ccccc2)c2ccccc2)c1	2	-1	24	11	-14	-3	.
CCn1c(SCc2nc3ccccc3s2)nnc1-c1ccccc1	-22	-3	8	-2	371*	-3	-1
Cc1cccc(C(=O)N(NC(=O)Oc2ccccc2)C(C)(C)C)c1	32	-2	5	-21	-11	-2	.
SMILES	NALP1 inh	IMP-1 inh	NALP3 yeast inh	PolyA inh	SUMO Mot1 rescue	VIM-2 inh	Mot1 SUMO dose
Cn1ncc(Cl)c1C(=O)NNC(=O)Nc1cccc2ccccc12	7	-2	22	.	-7	-6	.
O=C(Nc1nc(-c2ccc(F)c(F)c2)cs1)Nc1ccc(F)cc1F	18	-2	13	-19	61	-3	.
CCn1ncc(Br)c1C(=O)Nc1ccc(C(=O)OC(C)C)cc1	0	-2	18	-9	-8	-1	.
O=C(CCS(=O)(=O)c1ccc(F)cc1)Nc1nc(-c2ccccn2)cs1	10	-2	9	2	13	2	.
Cc1cc(C)c2nc(N3CCCC(C(=O)NC4CCCC4)C3)sc2c1 (stereo unspecified)	10	-3	26	5	13	0	.
CSc1cc(C)c(OCC(=O)Nc2c(C)nn(C)c2C)c(C)c1	14	-1	12	-2	385*	0	0
Cc1[nH]n(-c2ccccc2)c(=O)c1/C=N/NC(=O)C(C)C	-12	-4	-7	4	-6	-3	.
COC(=O)c1c(C)cc(O)c(C=O)c1O	.	.	8	-5	567*	.	0
CS(=O)(=O)N(CC(=O)N1CCCCCC1)Cc1ccc(Cl)cc1	4	-4	1	12	589*	-2	0
CCCCCOC(=O)Nc1nnc(CCCCC)s1	-6	-1	38	-2	-20	0	.
O=C(Nc1cccc(O)c1)C(Cc1ccccc1)N1C(=O)c2cccc3cccc(c23)C1=O (stereo unspecified)	.	-1	13	-13	855*	-3	1
O=C(CN1C(=O)c2ccccc2S1(=O)=O)Nc1ccc([N+](=O)[O-])cc1	.	.	9	.	-3	.	.
Cc1cc(NC(=O)CSc2nnc(CNC(=O)c3c(F)cccc3F)o2)no1	-1	-3	20	-14	0	-7	.
O=C(COC(=O)Cc1ccccc1[N+](=O)[O-])NNC(=O)c1ccc([N+](=O)[O-])cc1	.	.	3	.	-2	.	.
Cc1cccc(CC(C)NC(=O)c2oc3c(F)cccc3c2C)n1 (stereo unspecified)	23	2	17	0	-7	1	.
COc1ccc(C)cc1NC(=O)C12CCC(C)(C(=O)O1)C2(C)C (stereo unspecified)	0	-4	17	-9	461*	-2	-1
CCOc1ccc(-c2nc(C#N)c(N3CCOCC3)o2)cc1	-6	-3	48	-4	417*	-2	-1
COC(=O)c1ccc(CSc2nc3ccccc3c(=O)n2CC(C)C)o1	20	-1	32	-16	839*	-1	1

Compound activity as filed in PubChem.
